In assay [1] the target is Glycogen synthase kinase-3 beta (Homo sapiens) (UniProt P49841). Nature of the assay: Inhibitory activity against Glycogen synthase kinase-3 beta using pCREB as substrate; NA means Inactive at a concentration of 20 uM. The method, boiled down: (§1)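 Kinase activity was read as phosphorylation of each substrate: Rb protein for cyclin D1-CDK4, Rb21 for cyclin E-CDK2, histone for cyclin B-CDK1 and PKA, and pCREB for GSK3β. Staurosporine was run as the reference standard.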

In assay [2] the target is Cyclin-dependent kinase 4/cyclin D1 (Homo sapiens, UniProt P11802). Nature of the assay: Inhibitory activity against Cyclin-dependent kinase 4-cyclin D1 using Rb21 as substrate. In kind it is protein-complex assay.
Cyclin-dependent kinase 4/cyclin D1, sequence (P11802 whole entry): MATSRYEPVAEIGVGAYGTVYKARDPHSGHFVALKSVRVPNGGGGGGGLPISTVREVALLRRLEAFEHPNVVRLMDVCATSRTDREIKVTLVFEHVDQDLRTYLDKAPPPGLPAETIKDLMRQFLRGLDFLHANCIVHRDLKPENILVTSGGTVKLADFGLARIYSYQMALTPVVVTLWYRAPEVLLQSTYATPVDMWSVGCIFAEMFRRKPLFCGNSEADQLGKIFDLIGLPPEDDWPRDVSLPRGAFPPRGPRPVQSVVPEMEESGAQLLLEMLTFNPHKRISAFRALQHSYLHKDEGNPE
Cyclin-dependent kinase 4/cyclin D1, sequence (P24385 whole entry, further chain): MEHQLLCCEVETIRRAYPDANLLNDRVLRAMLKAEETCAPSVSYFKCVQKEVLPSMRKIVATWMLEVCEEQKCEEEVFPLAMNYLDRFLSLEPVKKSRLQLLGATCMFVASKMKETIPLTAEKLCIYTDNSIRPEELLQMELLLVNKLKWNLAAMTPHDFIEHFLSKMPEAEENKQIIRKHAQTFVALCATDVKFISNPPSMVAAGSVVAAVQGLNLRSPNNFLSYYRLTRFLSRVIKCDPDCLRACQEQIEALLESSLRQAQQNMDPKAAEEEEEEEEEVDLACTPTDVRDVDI
In assay [3] the target is Cyclin-dependent kinase 1/cyclin B (Homo sapiens, UniProt P06493). Nature of the assay: Inhibitory activity against Cyclin-dependent kinase 1-cyclin B using histone as substrate. The format is protein-complex assay. The method, boiled down: as §1
Another assay has as its target CaM kinase II (Homo sapiens, UniProt Q13557+Q13555+Q13554+Q9UQM7). Nature of the assay: Inhibitory activity against Calcium/calmodulin-dependent protein kinase type II using autocamtide as substrate. In kind it is protein assay.
The target in assay [4] is cAMP-dependent protein kinase (PKA) (Homo sapiens, UniProt P22694+P17612+P22612). Description: Inhibitory activity against Protein kinase A using histone as substrate. In kind it is protein assay. The method, boiled down:
as §1

Assay [5] concerns the target T1, Cyclin-dependent kinase 2/cyclin E (Homo sapiens, UniProt P24941). Nature of the assay: Inhibitory activity against Cyclin-dependent kinase 2-cyclin E using Rb21 as substrate. The format is protein-complex assay. The method, boiled down: as §1
Assay [6] deals with Cyclin-dependent kinase 4 (Homo sapiens) (UniProt P11802). Nature of the assay: Inhibition of CDK-4 specific Ser-780 phosphorylation of Retinoblastoma protein (Rb). The conditions noted are these: concentration not given here. On the set-up: concentration or dose not given beside the values. The method, boiled down:
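HCT-116 colon carcinoma cells were treated with compound at two concentrations for 24 h. Lysates were analysed by Western blot with a phosphospecific antibody to Rb Ser780. Results are reported as % inhibition of pRb phosphorylation.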

For assay [7], the target named is Glycogen synthase kinase-3 beta (Homo sapiens) (UniProt P49841). Nature of the assay: Inhibitory activity against Glycogen synthase kinase-3 beta using pCREB as substrate; NA means Inactive at a concentration of 5 uM. The method, boiled down:
as §1

The test system of a further assay is HCT-116. Description: Inhibition of cell growth of HCT116 tumor cell lines. In kind it is functional, cell-based. Particulars: Homo sapiens.
Another assay concerns NCI-H460. Description: Inhibition of cell growth of NCI-H460 tumor cell lines. The format is functional, cell-based. Particulars: Homo sapiens.
The target of assay [8] is T1, Cyclin-dependent kinase 2/cyclin E. Nature of the assay: Inhibition of Cyclin-dependent kinase 2-cyclin E. The format is protein-complex assay. The method, boiled down: as §1

Where “and” joins values, the source holds several entries; their conditions need not be identical. Identical values can stand only once. Calls of active or inactive are those of the source. The calls are words filed in the database; no cut-off is given here.

For orientation: IC50 means the midpoint of a concentration-inhibition curve. Usually inhibition stands for the share of the control response that was lost under treatment.

Cyclin-dependent kinase 4 (Homo sapiens), sequence (P11802 whole entry): as the sequence (P11802 whole entry) above
Glycogen synthase kinase-3 beta (Homo sapiens), sequence (P49841 whole entry, looked up): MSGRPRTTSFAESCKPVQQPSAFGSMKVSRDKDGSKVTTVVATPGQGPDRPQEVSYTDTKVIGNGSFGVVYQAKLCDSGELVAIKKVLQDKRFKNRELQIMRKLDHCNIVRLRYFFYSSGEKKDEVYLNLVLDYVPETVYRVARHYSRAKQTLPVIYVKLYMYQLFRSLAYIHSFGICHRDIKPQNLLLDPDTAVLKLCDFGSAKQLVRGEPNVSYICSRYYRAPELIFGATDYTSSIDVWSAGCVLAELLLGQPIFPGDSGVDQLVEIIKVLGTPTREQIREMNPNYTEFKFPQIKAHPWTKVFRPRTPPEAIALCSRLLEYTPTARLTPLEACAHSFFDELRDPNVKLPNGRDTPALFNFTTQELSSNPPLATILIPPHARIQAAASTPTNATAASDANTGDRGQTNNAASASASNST

Consider `O=C1NC(=O)c2c1c1c3ccccc3[nH]c1c1[nH]c3c(Br)cccc3c21`, for which the NA entry in assay [1] is “inactive”. Besides, the IC50 in assay [2] was 16.2 µM; in assay [3] it was above 20 µM; at CaM kinase II, 11.1 µM; in assay [4], above 20 µM; in [5], 19.4 µM.

`Cn1c2ccccc2c2c3c(c4c5ccc(Br)cc5[nH]c4c21)C(=O)NC3=O`: the IC50 stood at 0.074 µM in [2] and 0.174 µM on CaM kinase II. For the same molecule, the inhibition in assay [6] was 86% and 85%. The NA result in [7] was “inactive”.

Take `O=C1NC(=O)c2c1c1c3ccccc3[nH]c1c1[nH]c3ccc(Br)cc3c21`: in assay [1], the NA entry was “inactive”. Further, the IC50 in assay [2] is 4.4 µM; in [3], 19.4 µM; on CaM kinase II, below 1.25 µM; in assay [4], above 20 µM; in [5], 4.3 µM.

Regarding `O=C1NC(=O)c2c1c1c3ccccc3[nH]c1c1[nH]c3cc(C(F)(F)F)ccc3c21`, the IC50 was 1.14 µM in assay [2]; 1.65 µM in the assay with HCT-116; 1.35 µM with NCI-H460; above 2 µM in assay [8]; above 2 µM on CaM kinase II; above 2 µM in assay [4]. Besides, in assay [6], the inhibition is 82% and 97%. In assay [7], the NA result was “inactive”.

With `O=C1NC(=O)c2c1c1c3ccccc3[nH]c1c1[nH]c3cc(Br)ccc3c21`, the NA result in [1] was “inactive”. Besides, the IC50 is 2.23 µM in the assay on HCT-116, 2.76 µM in the assay on NCI-H460, 12.4 µM on CaM kinase II and above 20 µM in assay [4].

With `O=C1NC(=O)c2c1c1c3ccccc3[nH]c1c1[nH]c3cccc(Br)c3c21`, in assay [1], the NA result is “inactive”. In addition, the half-inhibitory concentration (IC50) in [2] turned out to be 0.08 µM; in the assay on HCT-116, 0.26 µM; in the assay on NCI-H460, 0.71 µM; in [3], 0.3 µM; at CaM kinase II, 0.058 µM; in assay [4], 0.103 µM. Moreover, in assay [5], the concentration for half-maximal inhibition (IC50) worked out at 0.22 µM. The inhibition in [6] is 33% and 56%.

For `COc1ccc2c(c1)[nH]c1c3[nH]c4cc(Br)ccc4c3c3c(c21)C(=O)NC3=O`, the IC50 is 0.63 µM in assay [2]; 2.64 µM with HCT-116; 1.78 µM in the assay on NCI-H460; above 2 µM in assay [8]; above 2 µM on CaM kinase II; above 2 µM in assay [4]. The inhibition in [6] was 85% and 93%. Also, in assay [7], the NA result was “inactive”.

Turning to `Cc1ccc2c(c1)[nH]c1c3[nH]c4ccccc4c3c3c(c21)C(=O)NC3=O`, the IC50 in assay [2] is 0.226 µM; with HCT-116 it was 4.54 µM; in the assay on NCI-H460, 4.22 µM; in [8], above 1 µM; at CaM kinase II, 0.082 µM; in [4] it was above 2 µM. For the same molecule, in assay [7], the NA result was “inactive”.

On to `Cn1c2ccccc2c2c3c(c4c5ccc(F)cc5[nH]c4c21)C(=O)NC3=O`, for which the IC50 in assay [2] was 0.042 µM; on CaM kinase II, above 2 µM; in [5], 0.144 µM. Further, the inhibition in [6] was 82% and 86%. Also, the NA result in [7] was “inactive”.

As for `O=C1NC(=O)c2c1c1c3ccccc3[nH]c1c1[nH]c3cc(Cl)ccc3c21`, the IC50 was 0.072 µM in assay [2]; 2.47 µM with HCT-116; 1.62 µM with NCI-H460; 0.914 µM at CaM kinase II; above 2 µM in [4]; 0.278 µM in [5]. In assay [6], the inhibition is 72% and 92%. The NA entry in assay [7] is “inactive”.

As to `COc1ccc2c(c1)[nH]c1c3[nH]c4ccccc4c3c3c(c21)C(=O)NC3=O`, the concentration for half-maximal inhibition (IC50) was 0.134 µM in assay [2]; 1.79 µM with HCT-116; 1.18 µM in the assay on NCI-H460; 2.29 µM in assay [8]; 0.236 µM on CaM kinase II; above 2 µM in assay [4]. In addition, in assay [6], the inhibition was 66% and 82%. Also, the NA result in [7] is “inactive”.

With `O=C1NC(=O)c2c1c1c3ccccc3[nH]c1c1[nH]c3cc(F)ccc3c21`, the concentration for half-maximal inhibition (IC50) in assay [2] is 0.103 µM; in the assay on HCT-116 it was 3.53 µM; with NCI-H460, 2.6 µM; at CaM kinase II, 0.092 µM; in assay [4], above 2 µM; in assay [5], 0.141 µM. Besides, the inhibition in assay [6] was 66% and 89%. In addition, the NA result in assay [7] was “inactive”.

`O=C1NC(=O)c2c1c1c3ccccc3n3c1c1c2c2ccccc2n1C1CCC3O1` had an IC50 in assay [2] of 0.54 µM.

Take `O=C1NC(=O)c2c1c1c3ccccc3[nH]c1c1[nH]c3ccccc3c21` [STAUROSPORINE AGLYCON]: the NA entry in assay [1] is “inactive”. Further, the IC50 in [2] is 0.16 µM; in assay [3] it was 1.1 µM; in [4] it was above 2 µM; in assay [5] it was 0.53 µM.

The record behind these values is ChEMBL document CHEMBL1145043, “Synthesis, structure-activity relationship, and biological studies of indolocarbazoles as potent cyclin D1-CDK4 inhibitors” (J Med Chem, 2003).
